Laboratory results reported in ChEMBL document CHEMBL1138661, “Design, synthesis, and structure-activity relationship studies of 3,4,6-triphenylpyran-2-ones as selective cyclooxygenase-2 inhibitors” (J Med Chem, 2004).

Assays:
[1] = biological target: T1, Prostaglandin G/H synthase 1 (Ovis aries, UniProt P05979); assay: Inhibition of ovine Prostaglandin G/H synthase 1
T1 sequence (P05979 whole entry): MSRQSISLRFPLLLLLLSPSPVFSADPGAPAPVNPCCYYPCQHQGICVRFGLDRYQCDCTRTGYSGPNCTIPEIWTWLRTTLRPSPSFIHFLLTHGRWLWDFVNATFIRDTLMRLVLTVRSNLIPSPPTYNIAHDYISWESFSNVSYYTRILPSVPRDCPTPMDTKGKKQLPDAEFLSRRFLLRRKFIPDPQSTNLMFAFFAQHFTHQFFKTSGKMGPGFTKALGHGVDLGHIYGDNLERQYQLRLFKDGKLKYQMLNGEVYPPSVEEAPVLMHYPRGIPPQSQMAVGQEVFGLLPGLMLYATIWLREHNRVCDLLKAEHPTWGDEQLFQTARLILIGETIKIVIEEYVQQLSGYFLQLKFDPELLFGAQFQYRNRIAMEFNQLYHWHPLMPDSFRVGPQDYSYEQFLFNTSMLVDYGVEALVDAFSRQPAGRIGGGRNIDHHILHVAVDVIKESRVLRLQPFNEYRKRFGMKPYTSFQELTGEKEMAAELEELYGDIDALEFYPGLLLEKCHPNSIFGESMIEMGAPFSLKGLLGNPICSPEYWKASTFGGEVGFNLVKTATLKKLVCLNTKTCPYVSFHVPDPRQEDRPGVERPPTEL
Outline: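 Ovine COX-1 with heme in 0.1 M Tris-HCl pH 8.0, 5 mM EDTA, 2 mM phenol. Test drug from DMSO stock at 0.001–100 μM final, preincubated 5 min at 37 °C. Arachidonic acid added, stopped with 1 M HCl after 2 min. IC50 from concentration–inhibition curve, duplicate determinations.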

[2] = organism: Rattus norvegicus; assay: Percent inhibition of analgesic activity in a rat model 4% NaCl-induced abdominal constriction assay at 30 min; assay type: functional, Abdomen
Outline: (§1)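 Male Sprague-Dawley rats given test compound orally at 5 mg/kg. Writhing (abdominal constriction) induced by 4% NaCl. Inhibition of writhing scored at 30 or 60 min after dosing. Mean ± SEM, n = 4-6.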

[3] = organism: Rattus norvegicus; assay: Percent inhibition of analgesic activity in a rat model 4% NaCl-induced abdominal constriction assay at 60 min; assay type: functional, Abdomen; outline: as §1
[4] = biological target: T2, Prostaglandin G/H synthase 2 (Rattus norvegicus) (UniProt P35355)
T2 sequence (whole entry): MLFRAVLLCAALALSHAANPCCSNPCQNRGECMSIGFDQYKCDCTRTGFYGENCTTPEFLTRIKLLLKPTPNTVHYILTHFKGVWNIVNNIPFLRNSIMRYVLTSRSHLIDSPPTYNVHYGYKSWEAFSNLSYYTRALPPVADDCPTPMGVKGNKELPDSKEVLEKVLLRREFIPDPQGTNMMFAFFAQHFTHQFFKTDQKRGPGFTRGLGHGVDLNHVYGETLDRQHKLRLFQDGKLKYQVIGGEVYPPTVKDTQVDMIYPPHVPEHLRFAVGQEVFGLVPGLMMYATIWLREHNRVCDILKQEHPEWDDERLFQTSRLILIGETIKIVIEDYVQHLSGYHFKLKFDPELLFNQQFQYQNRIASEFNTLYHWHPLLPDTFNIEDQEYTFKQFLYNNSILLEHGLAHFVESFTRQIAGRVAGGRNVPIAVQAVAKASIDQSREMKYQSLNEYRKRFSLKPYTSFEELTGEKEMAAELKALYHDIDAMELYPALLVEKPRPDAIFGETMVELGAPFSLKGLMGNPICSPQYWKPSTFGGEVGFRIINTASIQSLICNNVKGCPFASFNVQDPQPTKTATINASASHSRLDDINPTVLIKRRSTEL

| IC50 [1] [µM] | ID50 [4] [mg/kg] | Compound | Inhibition [2] [%] | Inhibition [3] [%] |
| --- | --- | --- | --- | --- |
| > 100 |  | Cc1ccc(-c2cc(-c3ccccc3)c(-c3ccc(S(C)(=O)=O)cc3)c(=O)o2)cc1 |  |  |
| 20 |  | COc1ccc(-c2cc(-c3ccc(F)cc3)c(-c3ccc(S(C)(=O)=O)cc3)c(=O)o2)cc1 |  |  |
| > 100 |  | CS(=O)(=O)c1ccc(-c2cc(-c3ccccc3)oc(=O)c2-c2ccccc2)cc1 |  |  |
| > 100 |  | CS(=O)(=O)c1ccc(-c2c(-c3ccccc3)cc(-c3ccc(O)cc3)oc2=O)cc1 |  |  |
| > 100 |  | CCOc1ccc(-c2cc(-c3ccccc3)c(-c3ccc(N=[N+]=[N-])cc3)c(=O)o2)cc1 |  |  |
| > 100 |  | CSc1ccc(-c2cc(-c3ccc(F)cc3)c(-c3ccc(S(C)(=O)=O)cc3)c(=O)o2)cc1 |  |  |
| 11 |  | CS(=O)(=O)c1ccc(-c2cc(-c3ccc(F)cc3)oc(=O)c2-c2ccccc2)cc1 |  |  |
| > 100 | 21.4 | COc1ccc(-c2cc(-c3ccc(S(C)(=O)=O)cc3)c(-c3ccncc3)c(=O)o2)cc1 | 58.3 | 55 |
| > 100 |  | Cc1ccc(-c2cc(-c3ccc(S(C)(=O)=O)cc3)c(-c3ccccc3)c(=O)o2)cc1 |  |  |
| 32.5 |  | CS(=O)(=O)c1ccc(-c2c(-c3ccccc3)cc(-c3ccc(N)cc3)oc2=O)cc1 |  |  |
| 3.2 |  | CCOc1ccc(-c2cc(-c3ccc(F)cc3)c(-c3ccc(S(C)(=O)=O)cc3)c(=O)o2)cc1 |  |  |
| > 100 |  | CS(=O)(=O)c1ccc(-c2c(-c3ccccc3)cc(-c3ccccc3)oc2=O)cc1 |  |  |
| 37.7 | 7.9 | CSc1ccc(-c2cc(-c3ccccc3)c(-c3ccc(S(C)(=O)=O)cc3)c(=O)o2)cc1 | 72 | 64.7 |
| > 100 | 19.2 | COc1ccc(-c2cc(-c3ccccc3)c(-c3ccc(S(C)(=O)=O)cc3)c(=O)o2)cc1 | 37.5 | 69 |
| > 100 |  | CS(=O)(=O)c1ccc(-c2cc(-c3ccccc3)c(-c3ccccc3)c(=O)o2)cc1 |  |  |
| 0.44 |  | COc1ccc(-c2cc(-c3cccnc3)c(-c3ccc(S(C)(=O)=O)cc3)c(=O)o2)cc1 |  |  |
| > 100 |  | CS(=O)(=O)c1ccc(-c2c(-c3ccccc3)cc(-c3ccc([N+](=O)[O-])cc3)oc2=O)cc1 |  |  |
| 1.07 |  | CCOc1ccc(-c2cc(-c3ccc(S(C)(=O)=O)cc3)c(-c3ccc(F)cc3)c(=O)o2)cc1 |  |  |

| IC50 [1] [µM] | ID50 [4] [mg/kg] | Compound | Inhibition [2] [%] | Inhibition [3] [%] |
| --- | --- | --- | --- | --- |
| > 100 | 5.6 | CCOc1ccc(-c2cc(-c3ccccc3)c(-c3ccc(S(C)(=O)=O)cc3)c(=O)o2)cc1 | 58.3 | 75 |
| 0.15 |  | COc1ccc(-c2cc(-c3ccc(S(C)(=O)=O)cc3)c(-c3cccnc3)c(=O)o2)cc1 |  |  |
| 3 |  | CS(=O)(=O)c1ccc(-c2c(-c3cccnc3)cc(-c3ccccc3)oc2=O)cc1 |  |  |
| 31.2 |  | CSc1ccc(-c2cc(-c3ccc(S(C)(=O)=O)cc3)c(-c3ccccc3)c(=O)o2)cc1 |  |  |
| 3.2 |  | CS(=O)(=O)c1ccc(-c2cc(-c3ccccc3)oc(=O)c2-c2cccnc2)cc1 |  |  |
|  |  | Cc1ccc(-c2cc(C(F)(F)F)nn2-c2ccc(S(N)(=O)=O)cc2)cc1 [CELECOXIB] | 69.33 |  |
| 31.6 |  | CCOc1ccc(-c2cc(-c3ccc(S(C)(=O)=O)cc3)c(-c3ccccc3)c(=O)o2)cc1 |  |  |
| > 100 |  | CS(=O)(=O)c1ccc(-c2cc(-c3ccccc3)oc(=O)c2-c2ccncc2)cc1 |  |  |
| > 100 |  | CS(=O)(=O)c1ccc(-c2c(-c3ccccc3)cc(-c3ccc(C(F)(F)F)cc3)oc2=O)cc1 |  |  |
| > 100 |  | CCc1ccc(-c2cc(-c3ccccc3)c(-c3ccc(S(C)(=O)=O)cc3)c(=O)o2)cc1 |  |  |
| 30 |  | CSc1ccc(-c2cc(-c3ccccc3)c(-c3ccc(N=[N+]=[N-])cc3)c(=O)o2)cc1 |  |  |
| > 100 | 5.6 | COc1ccc(-c2cc(-c3ccccc3)c(-c3ccc(N=[N+]=[N-])cc3)c(=O)o2)cc1 | 47.2 | 55.5 |
| > 100 |  | CCc1ccc(-c2cc(-c3ccc(S(C)(=O)=O)cc3)c(-c3ccccc3)c(=O)o2)cc1 |  |  |
| > 100 |  | CS(=O)(=O)c1ccc(-c2c(-c3ccccc3)cc(-c3ccc(F)cc3)oc2=O)cc1 |  |  |
| 25.3 |  | CS(=O)(=O)c1ccc(-c2cc(-c3ccc(C(F)(F)F)cc3)oc(=O)c2-c2ccccc2)cc1 |  |  |
| 31.5 |  | COc1ccc(-c2cc(-c3ccc(S(C)(=O)=O)cc3)c(-c3ccccc3)c(=O)o2)cc1 |  |  |
| 10.7 |  | COc1ccc(-c2cc(-c3ccc(S(C)(=O)=O)cc3)c(-c3ccc(F)cc3)c(=O)o2)cc1 |  |  |
